Data set [1] can be described thus: Cytotoxicity against BALB/c mouse 3T3 clone A31 cells after 48 hrs by SRB assay method. Type of data set: cell-based. The note with it: A31, 48 h. The procedure, abridged:
(§1)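 Cells plated in growth medium and allowed to attach 24 h (37 °C, 5% CO₂). Time-zero plate fixed with TCA. Serial 4-fold dilutions added for 48 h. Cells fixed with cold TCA, stained with 0.2% SRB, dye solubilized in 10 mM Tris pH 10.5, absorbance read at 510 nm. GI50 is 50% absorbance reduction versus solvent controls, by linear regression. K562 counted by Coulter counter instead. 5-FU reference.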
In general terms: The SRB assay estimates cell density from bound dye.

The nature of data set [2]: Cytotoxicity against BALB/c mouse peritoneal macrophages assessed as cell viability after 48 hrs by trypan blue dye exclusion method. The note with it: Peritoneal macrophage cell. In kind it is cell-based.
In data set [3] the test system is Leishmania amazonensis. Kind of data set: Antileishmanial activity against axenic amastigote stage of Leishmania amazonensis MHOM/BR/76/LTB-012 by MTT method. Type of data set: functional, organism-based. The gist of the method: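 Axenic amastigotes, grown in MAA/20 medium at 32 ± 1 °C. IC50 by MTT micromethod; compounds from 10 mM DMSO stocks, DMSO ≤1% final.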
Background: Tetrazolium assays rely on reduction of a dye to a coloured formazan, in cell work by metabolically active cells.

Data set [4] is described as follows: Therapeutic index, ratio of IC50 for BALB/c mouse peritoneal macrophages to IC50 for promastigote form of Leishmania major (MHOM/IL/81/BNI). The note with it: read-out: Ratio IC50.
Data set [5] in a line: Therapeutic index, ratio of IC50 for BALB/c mouse 3T3 clone A31 cells to IC50 for promastigote form of Leishmania major (MHOM/IL/81/BNI). In kind it is cell-based. The note with it: read-out: Ratio IC50.
The test system of data set [6] is Leishmania major. In words: Antileishmanial activity against amastigote form of Leishmania major MHOM/IL/81/BNI amastigote in Balb/c mouse peritoneal macrophages after 4 days by May-Grunwald-Giemsa staining-based microscopic analysis. In kind it is functional, organism-based. The note with it: 96 h. The procedure, abridged: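 Peritoneal macrophages from Balb/c mice, 1.5 10⁵ cell/mL in RPMI 1640 + 15% FBS, left 24 h on glass slides (37 °C, 5% CO₂), then infected 24 h with stationary-phase promastigotes (1.5 × 10⁶/mL). Washed cultures exposed to 100, 10, 1 and 0.1 µM for 4 days. Fixed with methanol, Giemsa-stained. Amastigotes counted in 100 macrophages per duplicate well; IC50 from amastigotes/macrophage. Done twice.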

Data set [7] is described as follows: Therapeutic index, ratio of IC50 for BALB/c mouse peritoneal macrophages to IC50 for amastigote form of Leishmania major (MHOM/IL/81/BNI) in BALB/c mouse peritoneal macrophages. The note with it: read-out: Ratio IC50.
Data set [8] can be described thus: Cytotoxicity against human MCF7 cells assessed as growth inhibition after 48 hrs by SRB assay method. In kind it is cell-based. The gist of the method: as §1
Data set [9] deals with Leishmania major. In words: Antileishmanial activity against promastigote form of Leishmania major MHOM/IL/81/BNI after 96 hrs by spectrofluorimetric micromethod. Type of data set: functional, organism-based.
Data set [10] in a line: Cytotoxicity against human DU145 cells assessed as growth inhibition after 48 hrs by SRB assay method. In kind it is cell-based, DU-145. The procedure, abridged:
as §1

Data set [11] can be described thus: Cytotoxicity against human HT-29 cells assessed as growth inhibition after 48 hrs by SRB assay method. In kind it is cell-based. The procedure, abridged: as §1
Data set [12] can be described thus: Cytotoxicity against human M14 cells assessed as growth inhibition after 48 hrs by SRB assay method. Type of data set: cell-based. The procedure, abridged:
as §1

A short description of data set [13]: Cytotoxicity against human HuTu 80 cells assessed as growth inhibition after 48 hrs by SRB assay method. Type of data set: cell-based, HuTu80. The gist of the method:
as §1

Data set [14] is described as follows: Cytotoxicity against human K562 cells assessed as growth inhibition after 48 hrs by Coulter counter cell counting.
Data set [15] can be described thus: Inhibition of native porcine brain CK1 delta/epsilon using RRKHAAIGpSAYSITA as substrate and [gamma-33P]ATP after 30 mins by scintillation counting. On the set-up: species or system Sus scrofa. The gist of the method:
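Native porcine brain CK1δ/ε, in threefold-diluted buffer A (25 mM Mops pH 7.2, 15 mM MgCl₂, 5 mM EGTA, 1 mM DTT, phosphatase inhibitors). 25 μM CKS peptide substrate, 15 μM [γ-³³P]ATP, 30 min at 30 °C. Stopped on P81 paper, washed in 1% phosphoric acid, counted by scintillation. Blank subtracted; activity as % of the no-inhibitor value; DMSO controls.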

The nature of data set [16]: Cytotoxicity against human H460 cells assessed as growth inhibition after 48 hrs by SRB assay method. In kind it is cell-based, NCI-H460. The procedure, abridged:
as §1

A short description of data set [17]: Inhibition of Leishmania major CK1.2 using RRKHAAIGpSAYSITA as substrate and [gamma-33P]ATP after 30 mins by scintillation counting. The gist of the method:
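Recombinant His-tagged L. major CK1.2 from E. coli, purified on cobalt beads. Assayed as for the porcine enzyme: CKS peptide substrate, 15 μM [γ-³³P]ATP, 30 min at 30 °C, P81 capture and scintillation counting. Activity as % of the no-inhibitor value.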

Values after ≈ are worked out from the molar mass of the structure shown. Active and inactive are the calls of the source. The rule behind the calls is not given here.

What is called IC50 is the midpoint of a concentration-inhibition curve. A word on the GI50: it is the concentration that inhibits growth by half. On to `CN(C)c1nccn2c(-c3ccncc3)c(-c3ccc(F)cc3)nc12`, for which the IC50 is over 375 µM in data set [1]; 42 µM in data set [2]; 0.8 µM in [6]; 6.4 µM in [9]; 2.1 µM in data set [15]; 0.99 µM in [17]. For the same compound, the result in data set [3] was inactive. Besides, the selectivity ratio in data set [4] is 6.6; in data set [5] it was over 58.6; in data set [7], 52.5. For the same compound, the GI50 at 48 h in [8] was 52 µg/mL (≈ 156 µM); in data set [10], over 125 µg/mL; in data set [11], over 125 µg/mL; in data set [12] it was over 125 µg/mL; in data set [13], 77 µg/mL (≈ 231 µM); in data set [14], over 125 µg/mL. Besides, in [16], the GI50 at 48 h was over 125 µg/mL.

With `Fc1ccc(-c2nc3c(NCCN4CCOCC4)nccn3c2I)cc1`, the IC50 was over 268 µM in data set [1]; 93.2 µM in [2]; 0.2 µM in data set [6]; 2.8 µM in [9]; over 10 µM in [15]; over 10 µM in data set [17]. Moreover, in data set [3], the outcome was inactive. Moreover, the values for the selectivity ratio in [4], in [5] and in data set [7] were 33.3, over 95.6 and 466, respectively. Moreover, the GI50 at 48 h in data set [8] is over 125 µg/mL; in data set [10], over 125 µg/mL; in [11], over 125 µg/mL; in data set [12] it was over 125 µg/mL; in data set [13] it was 73 µg/mL (≈ 156 µM); in data set [14], over 125 µg/mL. Further, the GI50 at 48 h in data set [16] is over 125 µg/mL.

In the case of `CN(C)c1nccn2c(-c3ccncc3)c(-c3ccccc3)nc12`, the IC50 in [1] was 155 µM; in data set [2] it was 144 µM; in data set [6], 9.4 µM; in data set [9], 31.3 µM; in data set [15], 2.4 µM; in data set [17] it was 0.48 µM. Moreover, in [3], the result was inactive. The selectivity ratio in data set [4] stood at 4.6; in [5] it was 5; in data set [7], 15.3. Also, the concentration for 50% growth inhibition (GI50) at 48 h in [8] turned out to be 32 µg/mL (≈ 101 µM); in [10], 90 µg/mL (≈ 285 µM); in data set [11] it was 56 µg/mL (≈ 178 µM); in data set [12], 84 µg/mL (≈ 266 µM); in data set [13], 50 µg/mL (≈ 159 µM); in data set [14], 48 µg/mL (≈ 152 µM). Moreover, in data set [16], the GI50 at 48 h worked out at 70 µg/mL (≈ 222 µM).

The record behind these values is ChEMBL document CHEMBL3632541, “Synthesis, antileishmanial activity and cytotoxicity of 2,3-diaryl- and 2,3,8-trisubstituted imidazo[1,2-a]pyrazines” (Eur J Med Chem, 2015).
